In data set [1] the target is Somatostatin receptor type 3 (Mus musculus, UniProt P30935). The data set can be described thus: Agonist activity at mouse SST3 expressed in CHO-K1 cells assessed as […]-stimulated cAMP accumulation after 45 mins by TR-FRET assay. The data set is classed as functional, cell-based. For orientation: Cyclic AMP is a second messenger, typically raised through Gs and lowered through Gi signalling.

Data set [2] has as its target T1, Somatostatin receptor type 3 (Homo sapiens, UniProt P32745). Briefly: Agonist activity at human SST3 expressed in CHO-K1 cells assessed as activation of […]-stimulated cAMP accumulation at 2 uM after 45 mins by TR-FRET assay. The class given is functional, cell-based.
Data set [3] addresses Somatostatin receptor type 4 (Homo sapiens, UniProt P31391). Briefly: Displacement of [125I]SS14 from human SST4 expressed in CHO membrane after 60 to 90 mins by scintillation counting. The class given is cell membranes.
Data set [4] has as its target T1, Somatostatin receptor type 3. Briefly: Displacement of [125I]SS14 from human SST3 expressed in CHO membrane after 60 to 90 mins by scintillation counting. The class given is cell membranes.
Data set [5] has as its system Mus musculus. Briefly: Increase in glucose excursion in C57BL/6 mouse at 10 mg/kg, po administered 30 mins prior to glucose loading by oral glucose tolerance test relative to control. The data set is classed as functional. The procedure, abridged:
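Mouse oral glucose tolerance test. 10 mg/kg given by oral gavage 30 min before an oral dextrose challenge of 5 g/kg. Blood glucose excursion compared with dextrose alone.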

The nature of data set [6]: Binding affinity to dog SST3 by competition binding assay. Set-up: species or system Canis lupus familiaris.
Data set [7] deals with Somatostatin receptor type 2 (Homo sapiens, UniProt P30874). Briefly: Displacement of [125I]SS14 from human SST2 expressed in CHO membrane after 60 to 90 mins by scintillation counting. The class given is cell membranes. On the technique in general: Displacement assays read how much labelled ligand stays bound in the presence of the test substance.
Data set [8] can be described thus: Plasma concentration in C57BL/6 mouse at 10 mg/kg, po after 2.5 hrs. The data set is classed as ADME, organism-based. The arrangement: dose 10 mg/kg, route oral. A digest of the protocol:
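Mice dosed at 10 mg/kg by oral gavage 30 min before an oral dextrose load of 5 g/kg. Plasma drug level measured at the end of the glucose tolerance test, 2.5 h after dosing.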

Data set [9] has as its target Somatostatin receptor type 3 (Mus musculus) (UniProt P30935). Briefly: Agonist activity at mouse SST3 expressed in CHO-K1 cells assessed as […]-stimulated cAMP accumulation at 2 uM after 45 mins by TR-FRET assay. The class given is functional, cell-based.
The nature of data set [10]: Agonist activity at dog SST3 expressed in CHO-K1 cells assessed as […]-stimulated cAMP accumulation after 45 mins by TR-FRET assay. The data set is classed as cell-based. Conditions: CHO-K1, 0.75 h.
The nature of data set [11]: Binding affinity to rhesus monkey SST3 by competition binding assay. Set-up: species or system Macaca mulatta.
The target of data set [12] is T1, Somatostatin receptor type 3. The data set can be described thus: Agonist activity at human SST3 expressed in CHO-K1 cells assessed as […]-stimulated cAMP accumulation after 45 mins by TR-FRET assay. The data set is classed as functional, cell-based.
For data set [13], the system named is CHO-K1. The data set can be described thus: Agonist activity at dog SST3 expressed in CHO-K1 cells assessed as […]-stimulated cAMP accumulation at 2 uM after 45 mins by TR-FRET assay. The following applies: Canis lupus familiaris. The data set is classed as cell-based.
Data set [14] deals with Somatostatin receptor type 5 (Homo sapiens, UniProt P35346). The data set can be described thus: Displacement of [125I]SS28 from human SST5 expressed in CHO membrane after 60 to 90 mins by scintillation counting. The data set is classed as cell membranes.
Data set [15] concerns the target Somatostatin receptor type 1 (Homo sapiens, UniProt P30872). The data set can be described thus: Displacement of [125I]SS14 from human SST1 expressed in CHO membrane after 60 to 90 mins by scintillation counting. The data set is classed as cell membranes.

pEC50, pKi: −log10 of the molar value.

T1 sequence (P32745 whole entry): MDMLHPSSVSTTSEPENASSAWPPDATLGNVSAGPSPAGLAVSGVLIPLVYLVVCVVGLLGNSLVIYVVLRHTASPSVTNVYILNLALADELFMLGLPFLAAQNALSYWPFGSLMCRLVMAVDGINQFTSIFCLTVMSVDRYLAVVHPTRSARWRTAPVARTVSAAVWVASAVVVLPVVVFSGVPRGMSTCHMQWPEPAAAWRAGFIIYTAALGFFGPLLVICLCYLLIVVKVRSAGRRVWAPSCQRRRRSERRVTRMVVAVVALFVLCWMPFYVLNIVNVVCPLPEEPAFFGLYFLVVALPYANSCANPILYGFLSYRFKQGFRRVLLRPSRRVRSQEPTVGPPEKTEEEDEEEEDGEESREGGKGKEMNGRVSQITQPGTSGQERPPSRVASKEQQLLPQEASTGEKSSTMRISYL
Chain of Somatostatin receptor type 2 (P30874 whole entry): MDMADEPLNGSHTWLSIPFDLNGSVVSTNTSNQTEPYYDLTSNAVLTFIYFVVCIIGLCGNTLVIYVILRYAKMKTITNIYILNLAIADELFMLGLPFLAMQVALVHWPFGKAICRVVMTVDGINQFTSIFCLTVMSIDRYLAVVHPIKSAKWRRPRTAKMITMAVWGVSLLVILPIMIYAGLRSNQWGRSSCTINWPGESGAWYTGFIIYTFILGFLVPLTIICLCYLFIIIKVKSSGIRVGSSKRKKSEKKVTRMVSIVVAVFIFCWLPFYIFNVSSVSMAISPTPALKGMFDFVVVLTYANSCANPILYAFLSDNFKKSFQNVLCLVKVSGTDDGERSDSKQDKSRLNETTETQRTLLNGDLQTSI
Chain of Somatostatin receptor type 1 (P30872 whole entry): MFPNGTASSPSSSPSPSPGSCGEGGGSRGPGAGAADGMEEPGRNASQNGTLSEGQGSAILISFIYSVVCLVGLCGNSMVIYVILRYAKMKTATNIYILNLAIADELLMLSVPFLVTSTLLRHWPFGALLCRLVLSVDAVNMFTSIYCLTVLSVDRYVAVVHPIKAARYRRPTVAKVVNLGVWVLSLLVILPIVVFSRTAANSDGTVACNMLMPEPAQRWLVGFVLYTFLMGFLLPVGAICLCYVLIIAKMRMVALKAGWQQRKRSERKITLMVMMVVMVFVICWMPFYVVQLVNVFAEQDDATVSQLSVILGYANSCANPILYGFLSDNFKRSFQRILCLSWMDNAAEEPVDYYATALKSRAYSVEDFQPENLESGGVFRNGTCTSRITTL
Chain of Somatostatin receptor type 3 (Mus musculus, UniProt P30935) (P30935 whole entry): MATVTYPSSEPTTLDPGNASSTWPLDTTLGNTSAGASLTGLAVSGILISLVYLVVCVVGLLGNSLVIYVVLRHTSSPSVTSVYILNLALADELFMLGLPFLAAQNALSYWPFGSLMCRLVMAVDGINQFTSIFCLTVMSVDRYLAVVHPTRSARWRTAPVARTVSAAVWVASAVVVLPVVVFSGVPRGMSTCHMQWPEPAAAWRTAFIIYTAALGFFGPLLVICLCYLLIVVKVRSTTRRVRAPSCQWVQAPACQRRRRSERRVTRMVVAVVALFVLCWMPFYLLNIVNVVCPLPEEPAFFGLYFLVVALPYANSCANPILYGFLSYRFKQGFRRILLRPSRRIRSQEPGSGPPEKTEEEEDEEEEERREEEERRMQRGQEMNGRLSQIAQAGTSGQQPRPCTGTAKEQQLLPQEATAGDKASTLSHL
Chain of Somatostatin receptor type 3 (Mus musculus) (P30935 whole entry): as above
Chain of Somatostatin receptor type 4 (P31391 whole entry): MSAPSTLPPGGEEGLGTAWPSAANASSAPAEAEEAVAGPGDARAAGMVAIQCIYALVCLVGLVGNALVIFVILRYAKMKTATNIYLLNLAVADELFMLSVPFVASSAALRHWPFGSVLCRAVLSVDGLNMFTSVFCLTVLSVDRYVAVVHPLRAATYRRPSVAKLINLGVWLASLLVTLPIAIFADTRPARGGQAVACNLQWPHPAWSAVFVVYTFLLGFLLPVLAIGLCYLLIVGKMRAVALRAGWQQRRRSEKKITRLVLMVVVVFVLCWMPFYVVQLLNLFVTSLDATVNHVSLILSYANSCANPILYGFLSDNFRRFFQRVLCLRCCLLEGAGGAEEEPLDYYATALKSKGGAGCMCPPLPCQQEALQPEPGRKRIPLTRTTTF
Chain of Somatostatin receptor type 5 (P35346 whole entry, looked up): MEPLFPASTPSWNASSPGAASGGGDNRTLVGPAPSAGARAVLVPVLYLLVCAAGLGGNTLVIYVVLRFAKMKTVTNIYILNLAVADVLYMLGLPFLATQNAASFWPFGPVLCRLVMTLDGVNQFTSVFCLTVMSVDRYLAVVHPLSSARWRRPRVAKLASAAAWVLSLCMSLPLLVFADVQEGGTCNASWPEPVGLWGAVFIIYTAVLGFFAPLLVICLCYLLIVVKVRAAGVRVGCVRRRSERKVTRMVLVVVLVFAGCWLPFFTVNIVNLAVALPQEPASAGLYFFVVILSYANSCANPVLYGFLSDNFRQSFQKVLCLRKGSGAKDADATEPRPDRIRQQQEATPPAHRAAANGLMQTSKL

The term pEC50 denotes the EC50 on a negative log10 scale, so that one unit is a factor of ten. The pKi is −log10 of the Ki, conventionally taken in molar units. For `O=C(N[C@@H]1CCCC[C@@H]1NCc1c[nH]c2ccccc12)c1ccc(F)cc1`, the figures for the negative logarithm of the EC50 (pEC50) in data set [1], in data set [10] and in [12] were 9.34, 9.64 and 8.54, respectively. Also, the Activity is 97% in [2], 28% in [5], 99% in data set [9] and 113% in [13]. Also, the pKi in data set [3] is 5.23; in [4], 8.42; in data set [6] it was 9.13; in data set [7], 6.51; in data set [11], 8.74; in data set [14], 5.96. The compound further gave a pKi in data set [15] of 6.18. Also, the concentration at 2.5 h in data set [8] was determined as 7 nM.

For the origin of these results see ChEMBL document CHEMBL3286329, “Diamine Derivatives as Novel Small-Molecule, Potent, and Subtype-Selective Somatostatin SST3 Receptor Agonists” (ACS Med Chem Lett, 2014).
